Only some compounds are listed: those with a hit (about 2.5% of all), similar ones and a draw of the others.
NR2E3 ag-1 = NR2E3 (human) agonism. Q9Y5X4. GST-NR2E3/biotin-RetCOR TR-FRET, 1536-well. inhibition of corepressor binding, % at 4.78 µM. hit rate 0.12% among 320,000. AID 2300;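 active = percent inhibition above the cutoff of mean plus 3 SD of all tested compounds, set per screening campaign, cut at about 20% in these data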;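 also: 0% = DMSO wells and 100% = biotin wells as full block of FRET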
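Test system – NR2E3–RetCOR corepressor complex · Quantity – NR2E3 fusion 1.35 nM · Buffer or medium – Tris pH 7.5 · Incubation – Compound–protein incubation for 5 h at 4 °C · Technique – TR-FRET, Eu(K)-anti-GST donor, streptavidin-D2 acceptor, ex 340, em 617/671 nm · Evaluation – percent inhibition of 671/617 nm emission ratio versus biotin and DMSO controls · Plate – 1536-well format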
GalR3 antag = blocks the human galanin receptor 3; O60755; hit rate 0.44% among 360,000; HEK293 GalR3-CNG cAMP membrane potential fluorescence; galR3 body fused to GalR1 C-terminus; inhibition, % at 3 µM; AID 651719;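 active = inhibition above the screen-wide average plus 3 SD, cut at about 13% in these data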;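 also: forskolin and galanin both at EC90 stimulate the cells; cAMP rise reported by CNG channel membrane potential dye signal; 0% = forskolin plus galanin with DMSO and 100% = forskolin alone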
Target sequence (O60755 1-299 limits assumed): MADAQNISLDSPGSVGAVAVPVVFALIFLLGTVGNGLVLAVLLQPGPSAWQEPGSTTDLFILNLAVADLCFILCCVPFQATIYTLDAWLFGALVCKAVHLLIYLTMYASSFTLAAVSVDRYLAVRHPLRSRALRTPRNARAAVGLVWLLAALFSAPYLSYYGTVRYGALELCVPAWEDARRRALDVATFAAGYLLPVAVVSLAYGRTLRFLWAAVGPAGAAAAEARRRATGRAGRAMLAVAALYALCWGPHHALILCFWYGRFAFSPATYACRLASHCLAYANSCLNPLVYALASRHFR
NadD block = inhibitors of Staphylococcus aureus NadD. purified NadD enzyme, colorimetric absorbance read-out. inhibition, % at 20 µM. hit rate 0.78% among 360,000; in the data active = inhibition above about 26%
MsrA act = bovine methionine sulfoxide reductase A activation | purified bovine MsrA, absorbance read-out | activation, % at 10.6 µM | hit rate 0.3% among 360,000; in the data active = activation above about 7.5%;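 also: 0% = vehicle and 100% = reference activator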
MsrA inhibitor = inhibitors of bovine MsrA; purified bovine MsrA, absorbance read-out; inhibition, % at 15.5 µM; hit rate 0.75% among 360,000; AID 651718;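 also: 0% = vehicle wells with enzyme and 100% = reference inhibitor wells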
NR2E3 ag-2 = human photoreceptor-specific nuclear receptor agonism. Q9Y5X4. CHO-S Gal4-NCOR/VP16-NR2E3 two-hybrid, luciferase. inhibition of corepressor binding, % at 3.98 µM. hit rate 0.35% among 360,000;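 active = inhibition above the mean of all tested compounds plus 3 SD, cut at about 70% in these data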;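 also: 0% = DMSO with NR2E3 transfected cells and 100% = cells lacking NR2E3 construct; higher means lower luciferase signal from less NR2E3 corepressor binding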
MsrA conf = confirmation of bovine MsrA inhibitors. purified bovine MsrA, absorbance read-out. hit rate 41% among 2,300. AID 651822. shares compounds with MsrA inhibitor. inhibition, % at 15.5 µM;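 also: coupled to thioredoxin reductase with NADPH and selenocystamine and DMSO as substrate; 0% = vehicle only and 100% = full effect of reference inhibitor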
* marks the source's active call; other numbers are inactive results; · = no result given. Rule as the data show it, unless noted: active = inhibition above about 4.5%; inactive = the rest.

SMILES	NR2E3 ag-1	GalR3 antag	NadD block	MsrA act	MsrA inhibitor	NR2E3 ag-2	MsrA conf
CC(C)(C)NC(=O)Cn1c(SCC(=O)NCc2cccs2)nc2ccccc21	-2	-5	-6	-3	0	-1	·
Cc1ccc(S(=O)(=O)/N=C2\C=C(Nc3cccc(C(=O)O)c3)C(=O)c3ccccc32)cc1	3	-2	10	-1	42*	-27	20*
COc1ccc(NC(=O)c2cc3cccc(OC)c3oc2=Nc2ccc(C(=O)O)cc2)cc1OC	·	-3	9	-2	-1	-11	·
Cc1nn(C)cc1C(C)NC(=O)c1cc(COc2c(F)cccc2F)on1 (stereo not given)	3	-3	0	-1	0	7	·
O=C(Nc1cccnc1)c1cccc(NC(=O)c2ccco2)c1	-2	-4	0	1	0	-40	·
Cc1cccc(/C=N\Nc2nnc(-c3ccccc3)c(=O)[nH]2)c1	2	0	5	-1	0	-25	·
O=C(CSc1ccccn1)N/N=C/C=C/c1ccccc1	-2	-5	2	-6	4.9*	3	2
O=C(NCC1CC1)c1cc([N+](=O)[O-])cc([N+](=O)[O-])c1	-1	-7	-7	4	8.5*	-2	7.1*
O=C(O)CC/C(=N\Nc1ccc(S(=O)(=O)N2CCCC2)cc1[N+](=O)[O-])c1cccs1	·	0	12	-4	4.8*	-2	5
CCCS(=O)(=O)c1c(S(=O)(=O)CCC)c2c(N)cccn2c1C(=O)OC	0	-4	3	-13	5.2*	-8	1
Cc1cccc2sc(NC(=O)c3cccc(S(=O)(=O)N4CCc5ccccc54)c3)nc12	0	-4	13	-5	-1	0	·
COc1cc(/C=C/C(=O)O)ccc1OS(=O)(=O)c1c(C)c(C)cc(C)c1C	1	-3	-1	-6	1	15	·
COc1ccc(OC)c(NC(=O)CSc2nc3ccccc3cc2Cc2ccccc2)c1	2	-5	5	0	-1	6	·
Cc1ccc(/C=N/NC(=O)c2ccncc2)o1	3	1	-4	-2	5.7*	-15	4.6*
Cc1ccc(NC(=O)CN2C(=O)NC(C)(C3CC3)C2=O)c([N+](=O)[O-])c1 (stereo not given)	2	-7	0	-4	9.4*	-2	6.0*
CN(C)c1ccc(/C=N/NC(=O)c2ccn(C)n2)cc1	-5	2	-9	-4	6.3*	-39	4
COc1cccc(Oc2nnnn2-c2ccccc2)c1	1	-1	0	-3	4.7*	-17	1
O=C(N/N=C/c1ccc(O)cc1O)c1ccncc1	-2	-3	-2	-1	4.9*	-29	4
NC(Cc1ccccc1)c1csc(NC(=O)Nc2ccccc2Oc2ccccc2)n1 (stereo not given)	·	-3	25	-2	0	6	·
CN(Cc1ccccc1)c1ncc(C=O)s1	-3	2	1	-6	7.5*	-11	5.8*
CC1CN(C(=O)c2cc3cc(Cl)cc(Cl)c3oc2=O)CC(C)O1 (stereo not given)	6	-1	2	-2	1	1	·
NC(=O)c1ccsc1NC(=O)COC(=O)/C=C/c1ccccc1[N+](=O)[O-]	·	5	-5	-1	11*	-15	9.4*
COc1ccc(-c2nc3c(Cl)cc(C(F)(F)F)cn3c2Cc2cccc(F)c2)cc1OC	·	-6	-3	-9	0	-25	·
N#C/C(=C\Nc1ccc2c(c1)OCCO2)c1nc2ccccc2[nH]1	0	1	8	-4	4	-34	·
CCC(=O)c1ccc(N2CCN(C(=O)COc3ccc(F)cc3)CC2)c(F)c1	-1	-3	1	1	0	8	·
SMILES	NR2E3 ag-1	GalR3 antag	NadD block	MsrA act	MsrA inhibitor	NR2E3 ag-2	MsrA conf
CC(/C=N/NC(=O)c1nnn(-c2nonc2N)c1C(C)C)=C\c1ccco1	-2	1	0	-10	4.9*	2	5.8*
COC(=O)CCCC1=CC2=CC(=O)C(C)(OC(=O)c3cccs3)C(=O)C2=CO1 (stereo not given)	-1	·	·	·	·	·	·
C/C(=N\NC(N)=S)c1ccc(Cl)s1	2	0	9	-4	5.7*	-11	4.8*
Cn1cc(/C=C(\NC(=O)c2ccccc2)C(=O)N2CCOCC2)c2ccccc21	1	-8	2	-5	5.7*	-2	3
O=C(OC(C(=O)Nc1ccc([N+](=O)[O-])cc1Br)c1ccccc1)c1ccccc1 (stereo not given)	1	3	-9	2	0	-4	·
CN(C)/C=C1\Oc2ccc3ccccc3c2C1=O	0	8	2	-5	-1	-51	·
COc1cccc(N=CC2=C(O)CC(C)(C)CC2=O)c1	0	-6	-2	-2	6.2*	8	4
N#C/C(=C\c1cccs1)C(=O)NCc1cccnc1	1	-5	-5	-9	5.5*	-19	4
COc1ccc(C(=O)OCC(=O)N2CCC(C)CC2)cc1S(=O)(=O)N1CCOCC1	·	-4	-1	-1	-2	1	·
O=C(N/N=C/c1ccc(Br)s1)c1ccncc1	2	-5	-4	-8	4.7*	7	4.8*
Oc1ccc(/C=N/Nc2ncnc3nc[nH]c23)cc1	-4	-1	-8	-6	6.9*	-83	5.6*
Cc1cccc(C)c1OCCOC(=O)c1ccc(S(=O)(=O)N2CCCC2)cc1	·	-1	-5	-1	0	14	·
COc1ccc(/C=N/NC(=O)c2c(C)nc3ccc(Cl)cn23)cc1OC	0	-6	-1	-1	6.2*	-20	5.3*
C=C1C(=O)[C@@]23[C@H](O)C[C@@H]4C(C)(C)CC[C@H](O)[C@]4(C)[C@@H]2C[C@H](O)[C@@H]1[C@H]3O	0	1	-7	-3	0	21	·
O=C(O)c1ccccc1C(=O)Nc1ccc(Nc2ccc([N+](=O)[O-])cc2[N+](=O)[O-])cc1	-3	-7	-1	-13	5.1*	-17	3
Cc1cc(C(=O)OCC(=O)Nc2cccc(S(=O)(=O)N(C)C)c2)c2ccccc2n1	4	-7	-5	-3	0	-12	·
Cc1cccc(Nc2ncnc3ccc(Br)cc23)c1	7	-2	-2	-13	3	-10	·
Cc1cc(C)cc(C(=O)NCC(=O)OCN2C(=O)c3ccccc3C2=O)c1	3	-3	1	-1	0	25	·
CCOC(=O)c1sc(C)c2c(=O)n(CC)nnc12	2	-6	-2	-4	5.7*	26	3
CC1=CC(=O)[C@@H](O)[C@@H](c2ccccc2Br)N1C	·	-5	-1	-5	5.3*	-35	4
COc1ccccc1-c1nnc2sc(COc3ccc(Cl)cc3Cl)nn12	0	-6	6	-2	0	-16	·

Source: PubChem (several laboratories)
